Measured values published in ChEMBL document CHEMBL4364253, “Application of Dually Activated Michael Acceptor to the Rational Design of Reversible Covalent Inhibitor for Enterovirus 71 3C Protease” (J Med Chem, 2019).
Values belong to the compound of their own block, whether it stands above or below them. The source made the active and inactive calls.

Assays:
[1] = target: Chymotrypsinogen A (Bos taurus) (UniProt P00766); test: Inhibition of bovine pancreas alpha-chymotrypsin at 50 uM after 30 mins using N-Succinyl-L-phenylalanine- p-nitroanilide measured for 30 mins
[2] = system: Enterovirus A71; test: Antiviral activity against pseudotyped Enterovirus A71 infected in human muscular rhabdomyosarcoma cells treated prior to viral infection and measured after 24 hrs by luminescence method; format: functional, organism-based; conditions: Enterovirus A
[3] = Reversible inhibition of Enterovirus 71 3C protease assessed as overall inhibition constant using NMA-IEALFQGPPK(DNP)FR as substrate pre-incubated for 30 mins followed by substrate addition and measured over 30 mins by fluorescence method; parameters: species or system Enterovirus A71
[4] = system: Enterovirus A71; test: Binding affinity to Enterovirus 71 3C protease assessed as enzyme-compound covalent adduct formation via Cys147 residue after 1 hr by HPLC-ESI/MS analysis
[5] = system: Enterovirus A71; test: Reversible inhibition of Enterovirus 71 3C protease assessed as recovery of enzyme activity at 10 to 20 equivalent using peptide substrate pre-incubated for 1 hr followed by dilution prior to substrate addition using ultra-filtered sample relative to control; parameters: scale not given: the % may be the effect or the level left
[6] = system: Enterovirus A71; test: Reversible inhibition of Enterovirus 71 3C protease assessed as recovery of enzyme activity at 10 to 20 equivalent using peptide substrate pre-incubated for 1 hr followed by dialysis and subsequent substrate addition measured up to 72 hrs relative to control; parameters: scale not given: the % may be the effect or the level left
[7] = system: Enterovirus A71; test: Inhibition of Enterovirus 71 3C protease in presence of glutathione
[8] = system: Enterovirus A71; test: Inhibition of Enterovirus 71 3C protease in presence of ethanolamine
[9] = system: Enterovirus A71; test: Inhibition of Enterovirus 71 3C protease in presence of lysine
[10] = system: Enterovirus A71; test: Antiviral activity against pseudotyped FY Enterovirus A71 harboring luciferase reporter gene infected in HEK-293T cells in presence of glutathione by Bright-Glo Luciferase Assay; format: functional, organism-based
[11] = system: Enterovirus A71; test: Antiviral activity against pseudotyped FY Enterovirus A71 harboring luciferase reporter gene infected in HEK-293T cells in presence of ethanolamine by Bright-Glo Luciferase Assay; format: functional, organism-based
[12] = system: Enterovirus A71; test: Antiviral activity against pseudotyped FY Enterovirus A71 harboring luciferase reporter gene infected in HEK-293T cells in presence of lysine by Bright-Glo Luciferase Assay; format: functional, organism-based
[13] = target: T1, Cathepsin K (Homo sapiens) (UniProt P43235); test: Inhibition of human Cathepsin K at 50 uM using Ac-LR-AFC as substrate preincubated for 10 to 15 mins followed by substrate addition and measured for 30 to 60 mins by fluorescence method relative to control
T1 sequence (whole entry): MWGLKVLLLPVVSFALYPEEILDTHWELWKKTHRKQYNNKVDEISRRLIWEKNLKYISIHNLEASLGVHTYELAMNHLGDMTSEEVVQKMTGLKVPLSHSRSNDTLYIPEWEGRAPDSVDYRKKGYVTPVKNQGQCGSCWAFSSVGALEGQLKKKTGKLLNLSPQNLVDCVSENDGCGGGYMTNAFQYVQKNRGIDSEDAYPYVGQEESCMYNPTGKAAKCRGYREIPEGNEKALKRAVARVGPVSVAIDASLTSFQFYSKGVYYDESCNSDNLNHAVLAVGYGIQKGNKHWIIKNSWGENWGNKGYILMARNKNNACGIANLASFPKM

[14] = target: T2, Calpain-1 catalytic subunit (Homo sapiens) (UniProt P07384); test: Inhibition of human Calpain1 at 50 uM using Ac-LLY-AFC as substrate preincubated for 5 mins followed by substrate addition and measured after 10 mins by fluorescence method relative to control
T2 sequence (whole entry): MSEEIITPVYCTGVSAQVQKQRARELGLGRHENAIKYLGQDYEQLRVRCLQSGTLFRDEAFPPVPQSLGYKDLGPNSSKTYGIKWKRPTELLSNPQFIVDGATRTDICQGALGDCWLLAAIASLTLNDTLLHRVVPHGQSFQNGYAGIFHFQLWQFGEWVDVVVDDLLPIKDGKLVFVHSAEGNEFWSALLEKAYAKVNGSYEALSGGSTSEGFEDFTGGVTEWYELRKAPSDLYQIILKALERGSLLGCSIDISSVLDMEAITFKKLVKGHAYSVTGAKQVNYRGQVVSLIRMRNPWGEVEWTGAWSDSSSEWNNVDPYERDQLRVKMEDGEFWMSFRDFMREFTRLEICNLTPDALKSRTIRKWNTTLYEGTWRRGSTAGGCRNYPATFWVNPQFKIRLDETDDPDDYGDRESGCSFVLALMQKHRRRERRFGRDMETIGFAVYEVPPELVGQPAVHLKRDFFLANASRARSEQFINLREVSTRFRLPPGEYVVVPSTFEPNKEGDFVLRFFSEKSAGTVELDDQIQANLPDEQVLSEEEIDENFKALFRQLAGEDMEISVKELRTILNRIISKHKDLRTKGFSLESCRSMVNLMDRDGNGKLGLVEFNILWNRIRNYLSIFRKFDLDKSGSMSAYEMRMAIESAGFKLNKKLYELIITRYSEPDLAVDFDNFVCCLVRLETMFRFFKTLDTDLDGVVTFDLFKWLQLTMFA

[15] = system: Enterovirus A71; test: Slow-binding inhibition of Enterovirus 71 3C protease up to 3 uM using NMA-IEALFQGPPK(DNP)FR as substrate by fluorescence method
[16] = system: Enterovirus A71; test: Binding affinity to Enterovirus 71 3C protease assessed as enzyme-compound covalent adduct formation via Cys147 residue by measuring ratio of peak intensity of covalently modified to unmodified protein at 20 equivalent after 1 hr by HPLC-ESI/MS analysis
Outline: (§1)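 Recombinant EV71 3C protease (40 µM) incubated with inhibitor at 30 °C in 50 mM Tris, 150 mM NaCl, 1 mM EDTA-2Na, pH 7.0. Free inhibitor and salts removed by three ultrafiltration washes with water (10 kDa cutoff). Analysis by HPLC-ESI-Orbitrap MS with 0.1% formic acid water/acetonitrile mobile phases. Spectra deconvoluted; modification given as adduct-to-unmodified protein peak intensity ratio (I_add/I_pro).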

[17] = system: Enterovirus A71; test: Binding affinity to Enterovirus 71 3C protease assessed as enzyme-compound covalent adduct formation via Cys147 residue by measuring ratio of peak intensity of covalently modified to unmodified protein at 10 equivalent after 30 mins by HPLC-ESI/MS analysis; outline: as §1
[18] = system: Enterovirus A71; test: Irreversible covalent inhibition of Enterovirus 71 3C protease at 64 uM using NMA-IEALFQGPPK(DNP)FR as substrate and measured for 1 to 1.5 hrs by fluorescence method
[19] = Inhibition of Enterovirus 71 E2004104-TW-CDC protease 3C (1549 to 1731 residues) expressed in Escherichia coli BL21(DE3) cells using Dacyl-KRTATVQGPSLDFE-Edans as substrate by fluorescence method; parameters: species or system Enterovirus A71
[20] = system: Enterovirus A71; test: Antiviral activity against Enterovirus A71 EV71/Shenzhen/120F1/09 infected in human muscular rhabdomyosarcoma cells assessed as reduction in virus-induced cell death incubated for 3 days by CCK-8 assay; format: functional, organism-based; conditions: Enterovirus A, EV71/Shenzhen/120F1/09, 72 h
[21] = system: Enterovirus A71; test: Inhibition of Enterovirus 71 3C protease assessed as induction of rapid equilibrium for enzyme-inhibitor complex formation up to 1.5 uM using NMA-IEALFQGPPK(DNP)FR as substrate by fluorescence method
[22] = system: Enterovirus A71; test: Binding affinity to Enterovirus 71 3C protease assessed as enzyme-compound covalent adduct formation via Cys147 residue by measuring ratio of peak intensity of covalently modified to unmodified protein at 10 to 20 equivalent after 1 hr by HPLC-ESI/MS analysis; outline: as §1
[23] = system: RD; test: Cytotoxicity against human RD cells at 100 uM after 24 hrs by WST-1 assay relative to control; format: cell-based
[24] = system: RD; test: Cytotoxicity against human RD cells at 33 uM after 24 hrs by WST-1 assay; format: cell-based

Structure (SMILES): COC(=O)/C(C#N)=C/[C@H](C[C@@H]1CCCNC1=O)NC(=O)[C@H](Cc1ccc(F)cc1)NC(=O)c1cc(C)on1
- inhibition [1]: inactive
- EC50 [2]: 53 nM
- Ki [3]: 9.4 nM
- Activity [4]: inactive
- Activity [5]: 65 to 85%
- Activity [6]: 50%
- inhibition [7]: inactive
- inhibition [8]: Active
- inhibition [9]: Active
- Activity [10]: Active
- Activity [11]: Active
- Activity [12]: Active
- inhibition [13]: < 50%
- inhibition [14]: < 50%

- EC50 [2]: 67 nM
- inhibition [15]: Active
Structure (SMILES): CCN(C(=O)OC(C)(C)C)C(=O)/C(C#N)=C/[C@H](C[C@@H]1CCCNC1=O)NC(=O)[C@H](Cc1ccc(F)cc1)NC(=O)c1cc(C)on1
- Ki [3]: 24 nM

Structure (SMILES): Cc1cc(C(=O)N[C@@H](Cc2ccc(F)cc2)C(=O)N[C@H](/C=C/C#N)C[C@@H]2CCCNC2=O)no1
- Ratio [16]: > 100
- Ratio [17]: > 100
- EC50 [2]: 37000 nM
- inhibition [18]: Active

- IC50 [19]: 1600 nM
Structure (SMILES): CCOC(=O)/C=C/[C@H](C[C@@H]1CCNC1=O)NC(=O)[C@@H](CC(=O)[C@@H](NC(=O)c1cc(C)on1)C(C)C)Cc1ccc(F)cc1 [RUPINTRIVIR]
- EC50 [20]: 41 nM

- EC50 [2]: 30 nM
- Activity [4]: inactive
- inhibition [21]: Active
- Activity [5]: 65 to 85%
Structure (SMILES): Cc1cc(C(=O)N[C@@H](Cc2ccc(F)cc2)C(=O)N[C@H](/C=C(\C#N)C(=O)OC(C)(C)C)C[C@@H]2CCCNC2=O)no1
- Ki [3]: 6.7 nM

Structure (SMILES): Cc1cc(C(=O)N[C@@H](Cc2ccc(F)cc2)C(=O)N[C@H](/C=C(\C#N)C(=O)N(C)C(=O)OC(C)(C)C)C[C@@H]2CCCNC2=O)no1
- inhibition [1]: inactive
- Ratio [22]: 1.5
- EC50 [2]: 51 nM
- Ki [3]: 9.3 nM
- Activity [5]: Active
- Activity [6]: 30%
- inhibition [7]: inactive
- inhibition [8]: Active
- inhibition [9]: Active
- Activity [10]: Active
- Activity [11]: Active
- Activity [12]: Active
- inhibition [13]: < 50%
- inhibition [14]: < 50%

Structure (SMILES): Cc1cc(C(=O)N[C@@H](Cc2ccc(F)cc2)C(=O)N[C@H](/C=C(\C#N)c2ccc(C(F)(F)F)cc2)C[C@@H]2CCCNC2=O)no1
- EC50 [2]: 1400 nM
- Activity [23]: 100%
- Activity [24]: Toxic
